Bioassay records from PubChem.
INS-1E GSIS act – primary screen for activators of insulin secretion dependent on glucose, INS-1E cells, GLuc reporter luminescence. INS-1E GLuc reporter insulin secretion, 2-3 h. activation, % at 16.6 µM. actives 0.61% (n = 370,000). AID 743287;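 active = lowest replicate activation of at least 40%, so every replicate reaches that level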;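 note: 0% = median of neutral control wells and 100% = median of IBMX positive control wells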
HIV Env fusion – inhibitors of HIV Env-mediated cell fusion; HeLa-JRFL Env/CEM21 cell fusion, luciferase; inhibition, % at 12.3 µM; actives 1.1% (n = 360,000);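 active = mean replicate inhibition score of at least 50 and every replicate individually at or above 50; inconclusive = only one of the two criteria met; inactive = mean below 50 and not all replicates reaching 50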;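 note: 0% = plate neutral controls and 100% = maraviroc near 300 nM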
miR-122 sensor – inhibitors of miR-122 in Huh7 cells; Huh7 miR-122 Renilla luciferase sensor, 48 h; neutral wells = 0, positive control = 100; activation (reporter increase), % at 12.5 µM; actives 0.3% (n = 340,000); AID 602342;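 active = mean replicate activation score at least 90 and every replicate individually at or above 90; inconclusive = only one of the two criteria met; inactive = neither criterion met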;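 note: higher luciferase means less miR-122 activity so hits act as miR-122 inhibitors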
Ecoli rRNA inh – inhibits bacterial ribosomal RNA function over humanized ribosomes; E. coli WT GFP vs humanized-ribosome RFP mutants, fluorescence, 24 h; stronger effect = lower value; DMSO median 0, no signal -100; GFP signal change (wild-type ribosome), % (test concentration not listed); actives 1.6% (n = 350,000); AID 720706;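 active = significant combined selectivity score with lowered wild-type GFP, culture density cut under 30%, mutant RFP and density less affected; inactive = any of these conditions unmet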
Cneo AK release – causes C. neoformans cell lysis; lysis activity, % at 15 µM; adenylate kinase release luminescence, 4 h; normalised: neutral wells 0, clomiphene wells 100; actives 0.2% (n = 360,000);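 active = mean lysis activity across replicates of at least 80%, whatever share of replicates individually reach that level; inactive = mean lysis activity below 80%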
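read-out = cell lysis signal | test system = log-phase Cryptococcus neoformans yeast cells | input = cells at 5 × 10^6 per mL | medium = fresh YPD growth medium | signal = luminescent adenylate kinase detection reagent | timing = 4 h at 37 °C static, read 1 h later | dosing = single dose | controls = Clomiphene as positive lysis control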
CFTR F508del cor – correctors of CFTR F508del function in bronchial epithelial cells | CFBE cells, YFP halide quenching; stimulated with forskolin plus potentiator P3; % fluorescence drop versus neutral controls | activity (quench increase), % at 7.58 µM | actives 0.36% (n = 350,000) | AID 720511;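 active = mean added fluorescence quench of at least 8% versus neutral control, with both replicates also reaching 8%; inconclusive = only one of the mean or replicate conditions met; inactive = mean below 8% and not both replicates reaching 8%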;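 note: cells transiently co-express mutant CFTR-F508del with the halide-sensitive YFP; corrector assay measuring rescue of mutant channel to the surface after 24 h compound exposure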
AID977621 – wild-type E. coli growth inhibition versus H69 humanized strain – H69 mutant RFP, wild-type GFP, cherry-pick, dose response. activity change, negative = inhibition at 50 µM. shares compounds with Ecoli rRNA inh. 1,900 tested, under 10 active. AID 977621. fluorescence, 24 h;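 active = Wild-type ribosome reporter drop at least double the humanized mutant ribosome reporter drop, growth loss under a set limit; inconclusive = no clear call, values can overlap the other calls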;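 note: wild-type GFP and H69 mutant RFP strains grown together 50/50 in each well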
AID977628 – growth of wild-type and h24-humanized E. coli strains – h24 mutant RFP vs wild-type GFP, cherry-pick, dose response | shares compounds with Ecoli rRNA inh | E. coli WT GFP strain growth, fluorescence, 24 h | activity change, negative = inhibition at 50 µM | 1,900 tested, under 10 active | AID 977628;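 active = compound lowering the normal-ribosome reporter at least twice as much as the humanized-ribosome reporter, growth loss under a set limit; inconclusive = no clear call, values can overlap the other calls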;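 note: wild-type GFP and h24 humanized RFP strains co-cultured 1 to 1 per well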
* hit, by the source's call; u = inconclusive; x = no result shown; [ ] = another dose, or the depositor's remark. In the library only some 3.1% were active in any assay of this set; here they are far more common.

SMILES | INS-1E GSIS act | HIV Env fusion | miR-122 sensor | Ecoli rRNA inh | Cneo AK release | CFTR F508del cor | AID977621 | AID977628
O=C1c2ccccc2NC(c2cccc(F)c2)N1Cc1ccco1 (centres undefined) | 24.7 | x | -4.8 | -33.0* | -3.3 | -2.2 | -4.18 | -3.12
[O-]/[N+](=C\c1ccccc1)c1ccccc1 | 0.6 | -29.1 | x | 15.4 | -1.2 | -3.1 | x | x
O=C(COC(=O)c1ccc(O)cc1)Nc1ccccc1 | -7.8 | -51.5 | x | -21.3* | -0.9 | 1.3 | -5.03 | -0.613
Cc1c(Cl)c([N+](=O)[O-])nn1Cc1ccc(C(=O)Nc2ccc(Cl)cn2)o1 | -16.1 | x | 0.6 | x | -4.2 | x | x | x
O=C(C[C@@H]1C[C@H]2c3cc(NC(=O)c4ccc5c(c4)OCO5)ccc3O[C@H]2[C@H](CO)O1)NCCc1ccccc1 | -35.9 | 18.5[16.7 µM] | 2.9[16.7 µM] | -3.4 | -3.4 | -3.9 | x | x
N=c1ccn2c(n1)O[C@H]1[C@H](O)[C@@H](CO)O[C@H]12 | 13.0 | 24.1 | x | 6.3 | -0.9 | 5.4 | x | x
COc1cc(SC)ccc1C(=O)N(Cc1ccccc1)c1ccccn1 | -13.1 | 6.9 | 59.9 | -19.4* | -4.1 | -0.9 | -7.55 | -8.2
O=C(COC(=O)CCSc1ccc(F)cc1)NCc1ccc(F)cc1 | -11.7 | -24.4 | -6.4 | -17.3* | 0.0 | 2.1 | x | u
CN1OC[C@@H]2CN(C(=O)c3ccco3)[C@H](c3ccc(-c4ccc(C#N)cc4)cc3)C[C@@H]21 | 3.2 | 9.7 | -2.9 | -18.7* | x | 2.3 | -5.44 | -4.72
CCCC#Cc1ccc2c(c1)O[C@H](CN(C)C(=O)CN(C)C)[C@@H](C)CN([C@@H](C)CO)S2(=O)=O | -2.2 | 3.7[16.7 µM] | -14.0[16.7 µM] | 1.0 | -9.1 | -4.3 | x | x
Cc1cccc(S(=O)(=O)N2C[C@H](O)COC[C@@H]3O[C@@H](CC(=O)Nc4ccc(-c5ccccc5)cc4)CC[C@H]32)c1 | -9.1 | 18.9[16.7 µM] | 0.4[16.7 µM] | 6.3 | 54.0 | 4.5 | x | x
CCCN1C[C@H](C)[C@H](OC)CN(C)C(=O)c2cc(NC(=O)c3cccc(F)c3)ccc2OC[C@H]1C | 3.1 | x | 2.7[16.7 µM] | 3.4 | 3.8 | 2.3 | x | x
C[C@@H]1CN([C@@H](C)CO)C(=O)c2cc(-c3ccc(F)cc3)cnc2O[C@H]1CN(C)C(=O)C1CCC1 | 7.3 | 5.0[16.7 µM] | 5.4[16.7 µM] | -1.4 | 3.7 | -6.2 | x | x
O=C(c1cccnc1)N1C[C@H]2[C@@H](c3ccccc31)[C@H](CO)N2C(=O)Nc1ccc(F)cc1 | 1.0 | x | 20.0[16.7 µM] | -1.3 | -0.1 | 1.5 | x | x
O=C(O)c1cccc2c1-c1ccc([N+](=O)[O-])cc1C2=O | x | -56.8 | x | -18.8* | x | -0.6 | -22.2 | -7.97
N#Cc1ccsc1NC(=O)CSc1nnc(NC2CC2)s1 | 7.9 | -57.4 | -0.1 | -11.7* | -3.6 | 2.5 | -13.2 | -8.72
COc1ccc(-c2nc(NC(C)=O)sc2-c2ccccc2)cc1 | -8.0 | 6.2 | x | -17.8* | x | 0.3 | -3.79 | x
O=C(O)c1cc2ccc3ccccc3c2[nH]1 | -9.7 | x | 0.2 | -26.1* | x | 3.0 | -5.3 | x
C[C@@H]1CN([C@@H](C)CO)C(=O)c2cccc(NC(=O)C3CCOCC3)c2O[C@@H]1CN(C)Cc1ccc(C(F)(F)F)cc1 | -5.4 | x | 2.1[16.7 µM] | 4.0 | 0.5 | -2.0 | x | x
C[C@H]1CN([C@@H](C)CO)C(=O)Cc2cc(NS(=O)(=O)c3ccc(Cl)cc3)ccc2O[C@@H]1CN(C)C(=O)Nc1ccc2c(c1)OCO2 | 17.9 | 1.8[16.7 µM] | -2.8[16.7 µM] | 0.4 | x | -0.3 | x | x
O=C(Cc1coc2ccc3ccccc3c12)NCc1ccccc1 | -15.6 | x | 9.3 | -26.4* | 0.2 | 0.7 | -0.562 | x
CCN(CC)S(=O)(=O)c1ccc(N2CCCC2)c(NC(=O)c2ccccc2OC)c1 | -28.6 | 4.5 | 10.4 | -20.6* | -0.3 | -1.1 | -16.1 | -9.85
Cc1ccc(NC(=O)COC(=O)CCNS(=O)(=O)c2c(Cl)cccc2Cl)cc1 | -6.7 | -9.0 | -2.6 | -14.4* | 0.5 | 6.1 | 3.43 | -8.09
Cc1onc(-c2ccccc2Cl)c1C(=O)Nc1ccc(Cl)cn1 | 11.5 | 7.6 | x | -22.4* | x | 0.9 | -10.4 | -6.32
Cc1cc(C(=O)Nc2ccc(Cl)cc2)c(C)n1Cc1cccs1 | -1.5 | -211.0 | x | -29.8* | x | -0.3 | 3.2 | -2.55
SMILES | INS-1E GSIS act | HIV Env fusion | miR-122 sensor | Ecoli rRNA inh | Cneo AK release | CFTR F508del cor | AID977621 | AID977628
O=C(Cc1ccccc1Cl)Nc1nc2ccccc2[nH]1 | 9.9 | 5.2 | -11.3 | -20.0* | 21.4 | 4.1 | -8.88 | u
CC(=O)N(C)C[C@@H]1Oc2ccc(N(C)C)cc2CC(=O)N(C)C[C@H]1C | 7.1 | x | x | 0.3 | x | x | x | x
CC(=O)N[C@@H]1CC[C@@H](CCNC(=O)Nc2ccc(C(F)(F)F)cc2)O[C@H]1CO | -24.2 | 2.4[16.7 µM] | x | -59.3 | 0.1 | 3.2 | x | x
CCOC(=O)c1c(N)sc(N)c1C(=O)OCC | x | 11.3 | x | x | x | x | x | x
COc1ccccc1NS(=O)(=O)c1cc(NC(=O)CNC(=O)c2ccccc2)ccc1C | 32.1 | -10.7 | 14.5 | -20.0* | 5.0 | x | u | x
C[C@H]1CN([C@@H](C)CO)C(=O)c2cccc(NC(=O)c3cnccn3)c2O[C@@H]1CN(C)Cc1ccc(-c2ccccc2)cc1 | -19.3 | x | -7.5[16.7 µM] | -8.7 | 7.7 | 4.2 | x | x
COc1ccc(C(=O)CSc2nc3ccccc3n2CC(=O)c2ccccc2)cc1 | -4.6 | x | 20.2 | -27.8* | 1.4 | -3.3 | -1.4 | -12.2
O=C(COC(=O)c1cccc(S(=O)(=O)N2CCCCC2)c1)NCc1cccc(Cl)c1 | -12.5 | 20.1 | -5.8 | -15.1* | -0.8 | -1.9 | x | 2.4
C=CCN(CC=C)CC(O)Cn1c2ccccc2c2ccccc21 (centres undefined) | -6.3 | x | x | -20.6* | x | -2.0 | -9.52 | u
O=C(Nc1ccc(S(=O)(=O)NC2=NCCCCC2)cc1)c1ccc([N+](=O)[O-])s1 | -38.8 | -8.6 | 12.8 | -20.4* | -3.8 | -1.0 | u | -4.13
O=C1CCCN1c1ccc([N+](=O)[O-])cc1 | 3.7 | x | -8.8 | -4.0* | -1.6 | -0.7 | u | u
Cc1noc(C)c1NC(=O)N(C)C[C@@H]1OCCCC[C@H](C)Oc2ccc(NC(=O)Nc3ccc(C(F)(F)F)cc3)cc2C(=O)N([C@@H](C)CO)C[C@@H]1C | 6.4 | 8.3[16.7 µM] | -2.7[16.7 µM] | -2.5 | 0.2 | 2.3 | x | x
COc1ccc2c(c1)-c1nc(N)sc1CC2 | -8.9 | -3.9 | x | -22.2* | x | 1.8 | -0.817 | 2.05
Cc1cccc(-c2ccc([C@@H]3[C@@H](CO)N4CCCCN(S(=O)(=O)c5ccccc5C)C[C@H]34)cc2)c1 | -12.4 | x | 1.5[16.7 µM] | -30.2 | 0.2 | 4.2 | -4.98 | -4.32
COc1cccc2c1Oc1cc([N+](=O)[O-])cc(N(C)C(C)=O)c1C=C2 | -11.7 | 10.9 | -11.5 | -17.3* | 3.0 | -0.2 | x | u
Cc1ccc(S(=O)(=O)Nc2nc3ccccc3nc2Nc2cccc(S(=O)(=O)N3CCCC3)c2)cc1 | 4.9 | 38.0 | x | 11.3 | x | -2.1 | x | x
COc1ccc(C(=O)Nc2ccc(OCC(F)(F)C(F)F)c(C(F)(F)F)c2)cc1OC | -12.9 | x | 3.9 | x | -12.6 | x | x | x
